Results collected from several papers.
Lines come from different studies, so protocols differ.
Target: Dual specificity protein kinase CLK4 (CLK4, Homo sapiens, UniProt Q9HAZ1)

| SMILES | test | conditions | endpoint | result |
| --- | --- | --- | --- | --- |
| CCOCCn1cc(C(=O)Nc2ccc(-n3nc(-c4cccnc4)cc3C(F)(F)F)cn2)ccc1=O | cell-free assay, competition with immobilised ligand | 1 µM | remaining binding | 100% |
| N#CCCc1ccc2c(c1)-c1[nH]c3ccc([N+](=O)[O-])cc3c1CC(=O)N2 | cell-free assay | 0.5 µM | remaining signal | 77.1% |
| Nc1ncnc2occ(-c3ccc(NC(=O)Nc4cc(C(F)(F)F)ccc4F)cc3)c12 | cell-free assay, inhibitor | 20 µM | remaining signal | 5.8% |
| NS(=O)(=O)c1cc(NC(=O)Cc2ccccc2)ccc1Oc1cccc(Cl)c1 | cell-free assay, competition with immobilised ligand | 1 µM | remaining binding | 83% |
| CC(C)(C)c1nc(-c2cccc(NS(=O)(=O)c3c(F)cccc3F)c2F)c(-c2ccnc(N)n2)s1 | enzyme activity, inhibitor, radiometric | 1 µM | remaining activity | 74% |
| Cn1cnc(Br)c1C1=CN(c2ncnc3[nH]cnc23)CCS1 | enzyme activity, inhibitor, radiometric | 2 µM | inhibition | 98.8% |
| C[C@@H]1CN(c2cc(-c3nn(C)c4ccc(OC5(C)CC5)cc34)ncn2)C[C@H](C)O1 | cell-free assay, competition with immobilised ligand | 1 µM | remaining binding | 100% |
| COc1cc(Cl)c(C(=O)N[C@@H](CN[C@H]2CC[C@@H](N)CC2)Cc2ccc(C#N)cc2)cc1-c1ccc(CN[C@H](C)c2ccc(C)cc2)o1 | enzyme activity, inhibitor | 1 µM | remaining activity | 103% |
| O=C1Nc2ccc(Cl)cc2C1=Cc1cc(Cl)c(O)c(Cl)c1 | cell-free assay | 0.5 µM | remaining signal | 60.7% |
| O=C(CSc1nc2nccnc2c(=O)n1CCc1ccccc1)Nc1nccs1 | enzyme activity, inhibitor | 10 µM | inhibition | 5% |
| CCN1/C(=C/C(C)=O)Sc2ccc(OC)cc21 | cell-free assay | 0.5 µM | remaining signal | 18.5% |
| Cc1sc(C(=O)NC2COC2)cc1-n1cc(NC(=O)Nc2c(F)cccc2Cl)cn1 | enzyme activity, inhibitor | 10 µM | remaining activity | 102% |
| Oc1cccc(-c2nc(N3CCOCC3)c3oc4ncccc4c3n2)c1 | cell-free assay | 0.5 µM | remaining signal | 81.5% |
| Cc1cc(NC(=O)c2cccc3cc(-c4cccc5[nH]nc(N)c45)ccc23)ccc1F | enzyme activity, inhibitor | 0.1 µM | activity vs control | 90% |
| O=C(Nc1cccnn1)N1CCC(=Cc2cccc(Oc3ccc(C(F)(F)F)cn3)c2)CC1 | cell-free assay, competition with immobilised ligand | 1 µM | remaining binding | 70% |
| Cn1cncc1C1=CN(c2ncnc3[nH]cnc23)CCS1 | enzyme activity, inhibitor, radiometric | 2 µM | inhibition | 84.7% |
| CS(=O)(=O)N1CCCC(NC(=O)[C@H](CCC2CCCCC2)NC(=O)c2ccc(CNc3ncnc4c3nnn4-c3ccccc3)cc2)C1 (some centres unmarked) | cell-free assay, competition with immobilised ligand | 0.1 µM | remaining binding | 85% |
| COc1cc(-c2cc(-c3ccc(N4CCNCC4)cc3)cnc2C)cc(OC)c1OC | enzyme activity, inhibitor | 1 µM | inhibition | 7% |
| O=C1NC(=O)c2cc(Nc3ccc(F)cc3)c(Nc3ccc(F)cc3)cc21 | cell-free assay | 0.5 µM | remaining signal | 88.6% |
| CC(=O)Nc1c(C(C)=O)c(=O)n(C)c2nc(-c3ccc(Cl)cc3Cl)c(-c3ccc(Cl)cc3)cc12 | cell-free assay, competition with immobilised ligand | 1 µM | remaining binding | 100% |
